Efflux pump mplx = inhibitors of Candida efflux pumps in yeast, primary screen, S. cerevisiae, Nile Red, multiplex | S. cerevisiae Candida pump triplex | inhibition, % at 10 µM | hit rate 0.44% among 330,000 | AID 485275, 2010;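 active means plate passing quality check with inhibition over a set limit, or well fluorescence over plate mean plus 4 SD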;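 further: Nile Red retained in pooled yeast measured as flow cytometry median fluorescence; 0% = buffer negative control and 100% = Enniatin B positive control; higher means more Nile Red kept so more efflux inhibition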
SMARCA2 act = SMARCA2 (BRM) function activators, primary screen, cell-based, luminescence, high throughput; hit rate 1% among 370,000; activation, % at 9.1 µM; MG213 cells, MMTV-luciferase reporter, dexamethasone, overnight; in the data active means activation above about 7.8%;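 further: 0% = vehicle wells and 100% = reference activator wells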
TAG inh = inhibitors of triacylglycerol accumulation, primary screen, cell-based, uHTS, fluorescence, H9c2. H9c2 cells, Nile Red lipid (TAG) fluorescence; cells loaded with 200 µM oleic acid. inhibition, % at 12.5 µM. hit rate 0.66% among 230,000. AID 651582, 2012;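 active means pattern-corrected inhibition of lipid staining of at least 50% with the nuclear-stain viability signal not falling by more than 50%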;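 further: 0% = DMSO wells and 100% = triacsin C control wells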
AHR act = AHR activators, primary screen, cell-based, luminescence, luciferase reporter, human; Aryl hydrocarbon receptor (Homo sapiens), P35869; hit rate 2.5% among 320,000; AID 2796, 2010; activation, % at 5 µM; AHR-responsive luciferase reporter cells; in the data active means activation above about 47%;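 further: 0% = vehicle wells and 100% = reference agonist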
Target sequence (P35869 whole entry, looked up): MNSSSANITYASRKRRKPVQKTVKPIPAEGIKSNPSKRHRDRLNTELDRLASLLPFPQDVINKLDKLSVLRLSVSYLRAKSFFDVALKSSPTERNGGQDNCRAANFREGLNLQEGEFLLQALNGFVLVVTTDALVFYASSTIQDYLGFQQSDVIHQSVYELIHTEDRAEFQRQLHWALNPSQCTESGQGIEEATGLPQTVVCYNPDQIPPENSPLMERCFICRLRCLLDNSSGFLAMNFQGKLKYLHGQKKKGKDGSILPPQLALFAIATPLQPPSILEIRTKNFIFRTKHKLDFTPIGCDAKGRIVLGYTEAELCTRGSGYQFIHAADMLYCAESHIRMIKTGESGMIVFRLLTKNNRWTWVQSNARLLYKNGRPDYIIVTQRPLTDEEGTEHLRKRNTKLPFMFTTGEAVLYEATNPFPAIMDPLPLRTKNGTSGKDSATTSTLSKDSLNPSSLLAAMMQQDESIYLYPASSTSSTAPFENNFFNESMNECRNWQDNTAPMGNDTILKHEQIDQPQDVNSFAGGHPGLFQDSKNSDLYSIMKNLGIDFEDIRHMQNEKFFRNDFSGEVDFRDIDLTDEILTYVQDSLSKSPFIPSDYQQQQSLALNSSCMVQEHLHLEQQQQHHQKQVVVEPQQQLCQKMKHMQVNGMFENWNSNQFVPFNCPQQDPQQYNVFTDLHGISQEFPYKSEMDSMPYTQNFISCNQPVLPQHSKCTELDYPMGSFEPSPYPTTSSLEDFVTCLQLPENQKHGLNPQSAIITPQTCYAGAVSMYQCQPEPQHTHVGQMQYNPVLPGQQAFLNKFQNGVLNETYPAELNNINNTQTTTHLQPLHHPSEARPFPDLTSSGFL
Tb MetRS inh = T. brucei MetRS inhibitors, primary screen, biochemical, luminescence. inhibition, % at 11.9 µM. hit rate 0.4% among 360,000. AID 624268, 2012. purified T. brucei MetRS, ATP depletion, Kinase-Glo luminescence. methionyl-tRNA synthetase (Trypanosoma brucei brucei);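 active means inhibition above a per-plate cutoff of the control wells' mean inhibition plus 3 SD, cut at about 5.5% in these data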;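 further: 0% = DMSO wells median and 100% = median of wells with control inhibitor compound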
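Material: parasite MetRS enzyme / Replication: singlicate, one well per compound / Signal: luminescence of leftover ATP / Schedule: 2 h aminoacylation at 25 °C after 15 min preincubation / Medium: HEPES-MgCl2-KCl buffer plus DTT, spermine, BSA, pyrophosphatase / Doses: 11.9 µM single point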
AHR act confirm = AHR activators, confirmation, cell-based, luminescence, luciferase reporter, human; shares compounds with AHR act; human cells, AHR-responsive luciferase reporter; activation, % at 9 µM; hit rate 87% among 2,300; in the data active means activation above about 49%;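 further: HepG2 hepatoma cells carrying a DRE-driven firefly luciferase reporter; 0% = vehicle wells and 100% = reference agonist wells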
PXR act counter = human PXR activators, counter-screen for AHR activator project, cell-based, luciferase luminescence. cell-based PXR reporter. hit rate 88% among 2,300. AID 434939, 2010. activation, % at 11.6 µM. shares compounds with AHR act; in the data active means activation above about 11%;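 further: human hepatoma DPX-2 cells expressing full-length human PXR; 0% = DMSO and 100% = reference agonist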
Cmpd fluor yeast = counter-screen for efflux pump inhibitors: compound fluorescence | shares compounds with Efflux pump mplx | S. cerevisiae AD/pABC3, flow cytometry | fluorescence ratio to DMSO, % at 10 µM | hit rate 4% among 1,700;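 active means fluorescence ratio to DMSO above its plate's cutoff, the plate mean ratio plus 5 SD, cut at about 210% in these data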;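 further: unstained yeast with no Nile Red so the signal is compound autofluorescence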
Mdr1 pump inh = inhibitors of Candida albicans Mdr1 efflux, confirmation, flow cytometry, singleplex, Cherry Pick1 set; inhibition, % at 10 µM; S. cerevisiae AD/CaMDR1, Nile Red efflux; hit rate 1% among 1,700; shares compounds with Efflux pump mplx; in the data active means inhibition above about 26%;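 further: 0% = DMSO vehicle and 100% = reference inhibitor; higher means more Nile Red retained so more efflux inhibition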
Cdr2 pump inh = inhibitors of Candida albicans Cdr2 efflux pump, confirmation, S. cerevisiae AD/CaCDR2, flow cytometry, cherry pick 1, singleplex. shares compounds with Efflux pump mplx. Nile Red retention. Nile Red retention ratio vs DMSO, % at 10 µM. hit rate 4% among 1,700; in the data active means Nile Red retention ratio vs DMSO above about 190%;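 further: higher ratio means more blocking of Cdr2 efflux of the dye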
CaCdr1 efflux inh = inhibitors of Candida albicans Cdr1 efflux pump, confirmation, S. cerevisiae AD/CaCDR1, flow cytometry, cherry pick 1, singleplex. Nile Red efflux. hit rate 1% among 1,700. shares compounds with Efflux pump mplx. inhibition, % at 10 µM;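 active means inhibition above the screen-wide mean plus twice its standard deviation, cut at about 32% in these data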
Tb MetRS conf = T. brucei MetRS inhibitors, confirmation, biochemical, luminescence. shares compounds with Tb MetRS inh. T. brucei MetRS enzyme, luminescence (ATP depletion). inhibition, % at 11.9 µM. hit rate 93% among 1,400; in the data active means inhibition above about 7%
Jurkat cytotox = Jurkat T cell cytotoxicity, cytotoxicity control for T. brucei MetRS inhibitor project, luminescence, high throughput; shares compounds with Tb MetRS inh; inhibition, % at 8.3 µM; hit rate 12% among 1,400; Jurkat cells viability, ATP luminescence; in the data active means inhibition above about 15%;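 further: 0% = vehicle and 100% = reference inhibitor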
Tb MetRS inh FP = T. brucei MetRS inhibitors, orthogonal assay for T. brucei MetRS inhibitor project, biochemical, fluorescence polarization | shares compounds with Tb MetRS inh | inhibition, % at 11.9 µM | hit rate 44% among 1,400 | AID 651607, 2012 | purified T. brucei MetRS; in the data active means inhibition above about 17%;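 further: 0% = vehicle wells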
* marks the source's active call; other numbers are inactive results; . = no result given. The list is not random: actives were taken first. Their share in the collection is about 4.1%.

SMILES | Efflux pump mplx | SMARCA2 act | TAG inh | AHR act | Tb MetRS inh | AHR act confirm | PXR act counter | others
CC1CCCN(C(=O)c2cc3c(-c4ccc(Cl)cc4)nn(C)c3s2)C1 (stereo unspecified) | 0 | 1 | 14 | 82* | 0 | 80* | 23*
COC(=O)[C@]12CCCCC=C1N(Cc1ccc(OC)cc1)C(=O)[C@@H]2CC(=O)NCc1cccs1 | . | -2 | . | . | . | . | .
O=C(CC(=O)c1ccccc1[N+](=O)[O-])c1ccccc1 | 0 | . | . | 18 | . | . | .
COc1cccc(-c2cnc(C(O)c3ccc(F)c(F)c3)[nH]2)c1 (stereo unspecified) | . | -1 | 1 | . | 0 | . | .
O=C(Cn1c(=O)c2sccc2n(Cc2cccc([N+](=O)[O-])c2)c1=O)NCCc1ccccc1 | 0 | -2 | . | 4 | 0 | . | .
O=C(/C(=C\c1ccccc1)c1nc2ccccc2[nH]1)c1ccc(Cl)cc1 | 0 | -1 | . | 80* | 9.7* | 16 | 117* | Tb MetRS conf=4;Jurkat cytotox=79*;Tb MetRS inh FP=0
O=C1c2ccccc2C(=O)N1CCOc1ccccc1 | 0 | 6 | -3 | 97* | -1 | 167* | 21*
CCC1Nc2ncnc(N3CCN(c4ccccn4)CC3)c2N(Cc2ccc(Br)cc2)C1=O (stereo unspecified) | 0 | 0 | 27 | 3 | 0 | . | . | Cmpd fluor yeast=112;Mdr1 pump inh=0;Cdr2 pump inh=121;CaCdr1 efflux inh=0
CCc1c(C)c2c(C)nn(-c3ccccc3)c2[nH]c1=O | 0 | 3 | -21 | 97* | -1 | 94* | 24*
COC(=O)C1CN(Cc2cn(Cc3ccc(C)cc3)nn2)CCS(=O)(=O)N1Cc1ccc(F)cc1 (stereo unspecified) | . | 1 | . | . | . | . | .
Cc1cc(N2C(=O)C(O)=C(C(=O)c3ccco3)C2c2ccc(O)cc2)no1 (stereo unspecified) | 0 | 2 | -9 | 0 | 0 | . | .
O=C1CC(O)C(Cc2ccccc2)N1 (stereo unspecified) | . | -4 | . | . | . | . | .
CCc1noc(N)c1C(=O)Nc1ccc(F)c(Cl)c1 | 0 | -2 | -26 | 80* | 0 | 109* | 12*
CCCN1CCCCC(NC(=O)c2ccc3ccccc3c2)C1=O (stereo unspecified) | . | 4 | . | . | . | . | .
CC(=O)c1c(C)[nH]c(C(=O)OCC(=O)Nc2ccc(Cl)c(S(=O)(=O)N(C)C)c2)c1C | 0 | -6 | 9 | 3 | -1 | . | .
COC(=O)c1ccccc1NC(=O)NCCc1ccccc1OC | 0 | 4 | 14 | 88* | 0 | 110* | 32*
COc1ccc(-c2cn3c(C)c(C(=O)NC(C)C)sc3n2)cc1 | 0 | 2 | . | -1 | 0 | . | .
O=C1c2cccc3cccc(c23)C(=O)N1CCN1CCN(CC(O)COc2ccccc2)CC1 (stereo unspecified) | -4 | -2 | . | 87* | 0 | 59* | 16*
Cc1ccsc1C1CC(=O)Nc2ccccc2S1 (stereo unspecified) | 0 | -2 | -2 | 88* | 0 | 112* | 39* | Cmpd fluor yeast=94;Mdr1 pump inh=0;Cdr2 pump inh=102;CaCdr1 efflux inh=0
CSc1ccc(-c2sc(Nc3cccc4ccccc34)n[n+]2-c2ccccc2)cc1 | 0 | -1 | 12 | 41 | 0 | . | .
COc1ccc(S[C@]2(C(=O)N3CCCC3)CC(=O)N(C(=O)C3CC3)[C@@H]2c2ccc(OC)cc2)cc1 | . | -1 | . | . | . | . | .
COC(=O)[C@]12C[C@H](CC(=O)NCc3cccc4ccccc34)C(=O)N(CCc3ccc(OC)c(OC)c3)C1=C[C@H](COCc1ccccc1)O[C@@H]2C | . | -2 | . | . | . | . | .
OC(c1cccc(F)c1)c1ncc(-c2ccc3ccccc3c2)[nH]1 (stereo unspecified) | . | 2 | -20 | . | 1 | . | .
CCCCNC(=O)C[C@H]1C[C@@]2(C(=O)OC)C(=C[C@H](C(C)C)O[C@@H]2C2CC2)N(Cc2ccc3c(c2)OCO3)C1=O | . | -4 | . | . | . | . | .
BrC(=C\c1ccccc1)/C=N/Nc1nc2ccccc2[nH]1 | 2.5* | 1 | . | 149* | 1 | 49* | 59* | Cmpd fluor yeast=94;Mdr1 pump inh=0;Cdr2 pump inh=104;CaCdr1 efflux inh=0
SMILES | Efflux pump mplx | SMARCA2 act | TAG inh | AHR act | Tb MetRS inh | AHR act confirm | PXR act counter | others
Cn1ncc(Cl)c1C(=O)Nc1sc2c(c1C(N)=O)CCC2 | 0 | -1 | -14 | 121* | -1 | 96* | 137* | Cmpd fluor yeast=92;Mdr1 pump inh=0;Cdr2 pump inh=98;CaCdr1 efflux inh=0
CCc1ccc(/C=N/NC(=O)c2c[nH]c3ccccc23)s1 | 0 | 5 | . | 85* | 0 | 39 | 42*
CC(C)c1ccc(S(=O)(=O)Nc2ccc(O)c(Sc3ncn[nH]3)c2)cc1 | -1 | -2 | 12 | . | 0 | . | . | Cmpd fluor yeast=111;Mdr1 pump inh=0;Cdr2 pump inh=116;CaCdr1 efflux inh=0
COc1ccc2c(c1)c(/C=N/Nc1nc3ccccc3[nH]1)c(C)n2C | 0 | -8 | 50* | 98* | 7.1* | 63* | 40* | Tb MetRS conf=19*;Jurkat cytotox=16*;Tb MetRS inh FP=18*
CCN(CC)C(=O)CC[C@H]1CC[C@]2(CCCN(Cc3ccc(N(C)C)cc3)C2)O1 | . | -3 | . | . | . | . | .
CC(=O)c1c(N2CCOCC2)[nH]c(-c2ccccc2)nc1=S | 0 | 4 | . | 136* | -1 | 122* | 75* | Cmpd fluor yeast=102;Mdr1 pump inh=0;Cdr2 pump inh=101;CaCdr1 efflux inh=0
Nc1nc(Nc2cccc(F)c2)nc2ccccc12 | 0 | 6 | -35 | 83* | 24* | 75* | 35* | Tb MetRS conf=34*;Jurkat cytotox=15;Tb MetRS inh FP=20*
CCOC(=O)c1[nH]c2ccc(OCC)cc2c1NC(=O)CN1CCCC(C)C1 (stereo unspecified) | 0 | -1 | 24 | 39 | -1 | . | .
COc1ccc(/C=N/NC(=O)c2nc(Cl)c(Cl)c(N)c2Cl)cc1COc1ccc(F)cc1F | 1.0* | 2 | -25 | 84* | 0 | 97* | 60* | Cmpd fluor yeast=106;Mdr1 pump inh=0;Cdr2 pump inh=114;CaCdr1 efflux inh=1
